# From paper PMC2875079 (Journal of medicinal chemistry, 2010)
# T1: mouse SphK2 (Mus musculus, UniProt Q9JIA7)
# T1 sequence (Q9JIA7 1-617): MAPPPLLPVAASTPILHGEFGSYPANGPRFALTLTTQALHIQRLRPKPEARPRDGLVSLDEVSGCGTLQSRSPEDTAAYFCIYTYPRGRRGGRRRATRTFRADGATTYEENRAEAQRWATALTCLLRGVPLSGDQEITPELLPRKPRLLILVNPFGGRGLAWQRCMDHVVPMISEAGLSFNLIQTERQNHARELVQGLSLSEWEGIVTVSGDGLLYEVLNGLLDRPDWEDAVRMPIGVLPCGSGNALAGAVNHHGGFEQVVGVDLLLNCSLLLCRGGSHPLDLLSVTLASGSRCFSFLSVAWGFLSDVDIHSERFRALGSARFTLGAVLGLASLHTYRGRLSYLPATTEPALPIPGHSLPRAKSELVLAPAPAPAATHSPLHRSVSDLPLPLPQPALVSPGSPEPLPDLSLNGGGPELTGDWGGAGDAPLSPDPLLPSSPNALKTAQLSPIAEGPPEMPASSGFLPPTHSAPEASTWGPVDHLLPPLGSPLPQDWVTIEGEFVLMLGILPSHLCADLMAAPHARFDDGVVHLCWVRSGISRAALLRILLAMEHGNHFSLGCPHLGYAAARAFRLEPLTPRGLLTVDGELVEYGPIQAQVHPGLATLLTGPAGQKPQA
# T2: diacylglycerol kinase type δ1 (Homo sapiens, UniProt Q16760)
# T2 sequence (Q16760 1-1170 isoform Q16760-2): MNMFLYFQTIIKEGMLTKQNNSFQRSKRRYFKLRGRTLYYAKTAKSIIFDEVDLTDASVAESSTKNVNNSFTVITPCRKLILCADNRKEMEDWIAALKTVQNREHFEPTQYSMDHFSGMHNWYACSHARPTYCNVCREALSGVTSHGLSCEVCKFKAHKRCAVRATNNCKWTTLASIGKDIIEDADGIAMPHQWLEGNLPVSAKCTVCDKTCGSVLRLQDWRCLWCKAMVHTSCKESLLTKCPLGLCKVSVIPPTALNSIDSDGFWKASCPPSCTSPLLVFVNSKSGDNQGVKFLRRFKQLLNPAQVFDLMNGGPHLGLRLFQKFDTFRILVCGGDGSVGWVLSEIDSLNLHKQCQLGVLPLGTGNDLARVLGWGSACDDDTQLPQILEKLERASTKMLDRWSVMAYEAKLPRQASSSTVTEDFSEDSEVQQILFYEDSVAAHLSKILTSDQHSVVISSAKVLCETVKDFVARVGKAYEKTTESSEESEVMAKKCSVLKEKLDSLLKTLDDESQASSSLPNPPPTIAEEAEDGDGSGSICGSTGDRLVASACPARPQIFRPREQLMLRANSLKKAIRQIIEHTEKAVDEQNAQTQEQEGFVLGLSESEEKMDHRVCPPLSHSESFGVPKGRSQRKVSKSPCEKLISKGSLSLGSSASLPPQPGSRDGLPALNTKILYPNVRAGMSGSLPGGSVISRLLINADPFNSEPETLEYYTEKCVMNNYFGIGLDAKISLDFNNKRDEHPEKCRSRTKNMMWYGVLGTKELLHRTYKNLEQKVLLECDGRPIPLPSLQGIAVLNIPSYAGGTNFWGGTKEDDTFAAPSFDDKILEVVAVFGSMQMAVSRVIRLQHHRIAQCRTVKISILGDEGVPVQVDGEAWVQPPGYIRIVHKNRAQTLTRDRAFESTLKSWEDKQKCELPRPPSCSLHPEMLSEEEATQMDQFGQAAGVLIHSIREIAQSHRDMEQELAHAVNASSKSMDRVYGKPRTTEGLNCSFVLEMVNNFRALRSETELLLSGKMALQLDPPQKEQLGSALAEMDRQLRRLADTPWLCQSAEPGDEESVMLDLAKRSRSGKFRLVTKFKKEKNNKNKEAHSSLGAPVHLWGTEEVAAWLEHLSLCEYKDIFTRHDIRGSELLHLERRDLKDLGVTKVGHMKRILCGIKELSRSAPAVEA
# B1: Human SphK1 (Homo sapiens) (protein)
# chain: MDPAGGPRGVLPRPCRVLVLLNPRGGKGKALQLFRSHVQPLLAEAEISFTLMLTERRNHARELVRSEELGRWDALVVMSGDGLMHEVVNGLMERPDWETAIQKPLCSLPAGSGNALAASLNHYAGYEQVTNEDLLTNCTLLLCRRLLSPMNLLSLHTASGLRLFSVLSLAWGFIADVDLESEKYRRLGEMRFTLGTFLRLAALRTYRGRLAYLPVGRVGSKTPASPVVVQQGPVDAHLVPLEEPVPSHWTVVPDEDFVLVLALLHSHLGSEMFAAPMGRCAAGVMHLFYVRAGVSRAMLLRLFLAMEKGRHMEYECPYLVYVPVVAFRLEPKDGKGVFAVDGELMVSEAVQGQVHPNYFWMVSGCVEPPPSWKPQQMPPPEEPL
# B2: mouse SphK2 (Mus musculus) (protein)
# chain: MAPPPLLPVAASTPILHGEFGSYPANGPRFALTLTTQALHIQRLRPKPEARPRDGLVSLDEVSGCGTLQSRSPEDTAAYFCIYTYPRGRRGGRRRATRTFRADGATTYEENRAEAQRWATALTCLLRGVPLSGDQEITPELLPRKPRLLILVNPFGGRGLAWQRCMDHVVPMISEAGLSFNLIQTERQNHARELVQGLSLSEWEGIVTVSGDGLLYEVLNGLLDRPDWEDAVRMPIGVLPCGSGNALAGAVNHHGGFEQVVGVDLLLNCSLLLCRGGSHPLDLLSVTLASGSRCFSFLSVAWGFLSDVDIHSERFRALGSARFTLGAVLGLASLHTYRGRLSYLPATTEPALPIPGHSLPRAKSELVLAPAPAPAATHSPLHRSVSDLPLPLPQPALVSPGSPEPLPDLSLNGGGPELTGDWGGAGDAPLSPDPLLPSSPNALKTAQLSPIAEGPPEMPASSGFLPPTHSAPEASTWGPVDHLLPPLGSPLPQDWVTIEGEFVLMLGILPSHLCADLMAAPHARFDDGVVHLCWVRSGISRAALLRILLAMEHGNHFSLGCPHLGYAAARAFRLEPLTPRGLLTVDGELVEYGPIQAQVHPGLATLLTGPAGQKPQA
# What was measured:
# Human SphK1 = Human SphK1 (Homo sapiens, UniProt Q9NYA1); experiment: Sphingosine kinase assay, recombinant SphK1; type: biochemical; conditions: for Inhibition of SphK1: at concentrations up to 100 μM
# mouse SphK2 = biological target: T1, mouse SphK2; experiment: Sphingosine kinase assay, recombinant SphK2; type: biochemical; conditions: for Inhibition of SphK2: at concentrations up to 100 μM
# [1] = test system: vascular smooth muscle cells; experiment: Intracellular S1P concentration by LC/MS in serum-stimulated smooth muscle cells; type: cell-based, rat; conditions: pre-treated 30 min, then 10% serum; Figure 3C
# Summary of the method: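 Rat aortic smooth muscle cells were pre-treated with test compound for 30 min, then given 10% FBS for 12 h. Cells were washed in PBS and scraped into ice-cold MeOH, then extracted with CHCl3/0.1 M HCl containing 50 pmol C17 S1P internal standard. The organic phase was acetylated (acetic anhydride/pyridine). Analysis used C8 LC with […] ESI-MS/MS (BisAcS1P 462/402), quantified against calibration curves. N=2 biological replicates; mean ± st dev.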
# [2] = test system: vascular smooth muscle cells; experiment: Smooth muscle cell proliferation, BrdU incorporation; type: cell-based, rat; conditions: pre-treated 30 min, 10% serum 24 hours, Figure 3D
# Summary of the method: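 Rat aortic vascular smooth muscle cells were pre-treated 30 min with a dose range of test compound, then stimulated with 10% FBS for 24 h. Proliferation was read as BrdU (10 μM) incorporation by immunoassay. N=6 biological replicates; mean ± st dev; P < 0.05 marked.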
# [3] = test system: vascular smooth muscle cells; experiment: Cytotoxicity on visual microscopic inspection; type: cell-based; conditions: 10% FBS + compound (10 μM), light microscopy; Figure 3E
# Summary of the method: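 Rat aortic vascular smooth muscle cells were imaged by light microscopy at 20× magnification. Conditions were untreated control, 10% FBS, and 10% FBS plus test compound at 10 μM. Cytotoxicity was judged by visual inspection.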
# [4] = test system: vascular smooth muscle cells; experiment: Cell viability / cytotoxic response, Promega MultiTox-Fluor Assay; type: cell-based; conditions: 0.001 μM – 100 μM, Figure 3F
# Summary of the method: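 Rat aortic vascular smooth muscle cells, cultured in vitro. Test compound applied at 0.001–100 μM, with 20 μM cyclosporine A as comparator. Cytotoxicity read with the MultiTox-Fluor fluorescence kit. N=3 biological replicates; mean ± st dev; P < 0.05 marked.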
# [5] = biological target: diacylglycerol kinase type γ (Homo sapiens, UniProt P49619); experiment: Specificity test at recombinant diacylglycerol kinase type γ; type: biochemical; conditions: at concentrations up to 100 μM
# [6] = biological target: T2, diacylglycerol kinase type δ1; experiment: Specificity test at recombinant diacylglycerol kinase type δ1; type: biochemical; conditions: at concentrations up to 100 μM
# [7] = biological target: diacylglycerol kinase type ζ (Homo sapiens, UniProt Q13574); experiment: Specificity test at recombinant diacylglycerol kinase type ζ; type: biochemical; conditions: at concentrations up to 100 μM
# PKCα = PKCα (Homo sapiens, UniProt P17252); experiment: Specificity test at PKCα; type: biochemical; conditions: at concentrations up to 10 μM
# SphKs = conditions: cited from earlier work
# SphK1 = conditions: read-out: KM of SphK1 for sphingosine; cited from earlier work
# SphK2 = conditions: read-out: KM of SphK2 for sphingosine; cited from earlier work
# [8] = in water and DMSO; cited from earlier work
# [9] = substrate: CCCCCCCCCCCCC/C=C/[C@@H](O)[C@@H](N)CO; experiment: Sphingosine kinase assay, recombinant SphK1; type: biochemical, human; conditions: other: substrate D-erythro-sphingosine, absence of inhibitor
# [10] = substrate: CCCCCCCCCCCCC/C=C/[C@@H](O)[C@@H](N)CO; experiment: Sphingosine kinase assay, recombinant SphK2; type: biochemical, mouse; conditions: other: substrate D-erythro-sphingosine, absence of inhibitor
# Sequence of diacylglycerol kinase type γ (P49619 whole entry): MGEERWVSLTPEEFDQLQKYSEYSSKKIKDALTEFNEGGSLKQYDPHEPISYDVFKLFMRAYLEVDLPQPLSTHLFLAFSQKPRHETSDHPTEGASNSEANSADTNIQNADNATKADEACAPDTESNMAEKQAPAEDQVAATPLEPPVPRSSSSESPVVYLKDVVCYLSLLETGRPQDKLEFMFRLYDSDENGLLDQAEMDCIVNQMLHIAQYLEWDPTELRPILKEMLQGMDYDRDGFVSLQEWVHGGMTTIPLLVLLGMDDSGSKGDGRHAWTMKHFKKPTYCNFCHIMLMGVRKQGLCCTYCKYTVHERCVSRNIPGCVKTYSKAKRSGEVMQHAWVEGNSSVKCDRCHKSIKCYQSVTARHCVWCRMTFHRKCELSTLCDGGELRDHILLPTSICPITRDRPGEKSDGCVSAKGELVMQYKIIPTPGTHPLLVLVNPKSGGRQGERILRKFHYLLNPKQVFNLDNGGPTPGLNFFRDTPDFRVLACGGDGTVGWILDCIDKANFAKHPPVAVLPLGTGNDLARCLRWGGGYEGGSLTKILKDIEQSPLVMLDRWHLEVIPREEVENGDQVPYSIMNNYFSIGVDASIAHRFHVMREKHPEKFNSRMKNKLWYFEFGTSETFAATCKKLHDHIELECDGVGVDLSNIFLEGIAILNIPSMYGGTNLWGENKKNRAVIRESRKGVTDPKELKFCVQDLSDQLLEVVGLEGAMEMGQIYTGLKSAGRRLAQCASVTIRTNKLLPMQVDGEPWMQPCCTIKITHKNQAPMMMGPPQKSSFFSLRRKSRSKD
# Sequence of diacylglycerol kinase type ζ (Q13574 whole entry): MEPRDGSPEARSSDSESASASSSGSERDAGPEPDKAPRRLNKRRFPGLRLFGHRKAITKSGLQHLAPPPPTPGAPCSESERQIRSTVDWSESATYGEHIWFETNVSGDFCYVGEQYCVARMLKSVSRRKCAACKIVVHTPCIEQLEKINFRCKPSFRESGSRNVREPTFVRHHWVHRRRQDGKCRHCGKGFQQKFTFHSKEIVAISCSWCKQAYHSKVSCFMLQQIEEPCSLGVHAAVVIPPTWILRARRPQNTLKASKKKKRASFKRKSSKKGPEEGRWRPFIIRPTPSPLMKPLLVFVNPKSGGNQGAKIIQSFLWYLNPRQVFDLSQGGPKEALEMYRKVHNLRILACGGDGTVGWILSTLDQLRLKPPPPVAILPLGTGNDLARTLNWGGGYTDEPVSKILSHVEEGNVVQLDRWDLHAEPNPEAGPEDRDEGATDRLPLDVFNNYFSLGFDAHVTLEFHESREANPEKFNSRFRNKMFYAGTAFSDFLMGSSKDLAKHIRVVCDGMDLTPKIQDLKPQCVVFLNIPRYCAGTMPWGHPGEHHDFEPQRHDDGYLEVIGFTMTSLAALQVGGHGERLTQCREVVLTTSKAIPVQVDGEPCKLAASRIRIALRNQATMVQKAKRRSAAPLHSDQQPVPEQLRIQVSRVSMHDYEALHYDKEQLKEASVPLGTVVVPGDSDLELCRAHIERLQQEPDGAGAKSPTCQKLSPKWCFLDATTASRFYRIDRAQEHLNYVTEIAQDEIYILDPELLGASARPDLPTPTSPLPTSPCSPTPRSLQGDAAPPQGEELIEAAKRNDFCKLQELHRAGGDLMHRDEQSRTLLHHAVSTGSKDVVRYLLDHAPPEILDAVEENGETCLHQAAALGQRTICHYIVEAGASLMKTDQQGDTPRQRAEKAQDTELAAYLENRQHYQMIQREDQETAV
molecule,measurement,setting,value
"CCCCCCCCc1ccc(C(=O)N[C@@H](C)C(=N)N)cc1.Cl [compound 9, (S)-N-(1-amino-1-iminopropan-2-yl)-4-octylbenzamide hydrochloride]",Ki,Human SphK1,55 µM
same,Ki,mouse SphK2,20 µM
same,Serum-induced changes in S1P intracellular concentration,[1],blocked
same,Blocked serum-induced smooth muscle cell proliferation,[2],blocked
same,Cytotoxicity on visual microscopic inspection,[3],not cytotoxic
same,Cytotoxicity/death in cell viability assay,[4],did not induce cytotoxicity/death
"CCCCCCCCCCCCc1ccc(C(=O)NC2(C(=N)N)CC2)cc1.Cl [compound 23, N-(1-carbamimidoylcyclopropyl)-4-dodecylbenzamide hydrochloride]",Inhibition of diacylglycerol kinase type γ,[5],no inhibition
same,Inhibition of diacylglycerol kinase type δ1,[6],no inhibition
same,Inhibition of diacylglycerol kinase type ζ,[7],no inhibition
same,Inhibition of PKCα,PKCα,no inhibition
"CCCCCCCCCCCCc1ccc(NC(=O)C2(C(=N)N)CC2)cc1.Cl [compound 28, 1-carbamimidoyl-N-(4-dodecylphenyl)cyclopropanecarboxamide hydrochloride]",Ki,mouse SphK2,6 µM
same,Inhibition of diacylglycerol kinase type γ,[5],no inhibition
same,Inhibition of diacylglycerol kinase type δ1,[6],no inhibition
same,Inhibition of diacylglycerol kinase type ζ,[7],no inhibition
same,Inhibition of PKCα,PKCα,no inhibition
"CCCCCCCCc1ccc(C(=O)N[C@@H](C)C(=O)O)cc1 [compound 12, (S)-2-(4-octylbenzamido)propanoic acid]",Inhibition of SphK1,Human SphK1,no inhibition
same,Inhibition of SphK2,mouse SphK2,no inhibition
"CCCCCCCCc1ccc(C(=O)N[C@@H](C)C(N)=O)cc1 [compound 13, (S)-N-(1-amino-1-oxopropan-2-yl)-4-octylbenzamide]",Inhibition of SphK1,Human SphK1,no inhibition
same,Inhibition of SphK2,mouse SphK2,no inhibition
CCCCCCCCCCCCC/C=C/[C@@H](O)[C@H](N)CO [D-(+)-threo-sphingosine],Inhibition of the SphKs,SphKs,weak inhibitor
"CCCCCCCCCCCCC/C=C/[C@@H](O)[C@@H](N)CO [Sphingosine, D-erythro-sphingosine]",Km,SphK1,~10 µM
same,Km,SphK2,~5 µM
Cn1cc(NC(=O)c2cc(NC(=O)c3cc(NC=O)cn3C)cn2C)cc1C(=O)NCCC(=N)N [Distamycin A],pKa,[8],11.6
B1,Km,[9],10 µM
B2,Km,[10],5 µM
